Data set [1] deals with Mus musculus. As to the kind of experiment: Analgesic activity in Slc:ddY mouse assessed as inhibition of acetic acid-induced writhings at 30 mg/kg, po relative to control. The class given is functional. Put shortly:
(§1)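 Acetic acid-induced writhing in Slc:ddY mice after oral dosing. Read-out is reduction (% inhibition) of writhing behaviour. ED50 calculated from the dose-response curve of analgesic activity at 10, 30 and 100 mpk.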
Background: Writhing tests count abdominal constrictions after an irritant is injected.

Data set [2] is described as follows: Distribution coefficient between 1-octanol and phosphate buffer, logD of the compound in pH 7.4 buffer. The class given is physicochemical. Particulars: 1-octanol/phosphate buffer. Put shortly: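 Log D measured as partitioning between 1-octanol and phosphate-buffered saline at pH 7.4.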
Data set [3] is described as follows: AUC in ddY mouse 10 mg/kg, po. The class given is ADME, organism-based. To be noted: in vivo. In outline:
(§2)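 Plasma pharmacokinetics in ddY mice after a single oral dose of 10 mg/kg, given as a 0.5 w/v% methylcellulose suspension. Reported values are the average of three.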

Data set [4] can be described thus: Cmax in ddY mouse 10 mg/kg, po. The data set is classed as ADME, organism-based. Also noted: dose 10 mg/kg, route oral. Particulars: in vivo. In outline: as §2
A short description of data set [5]: Half life in ddY mouse 10 mg/kg, po. The class given is ADME, organism-based. Particulars: in vivo. Put shortly: as §2
The species named for data set [6] is Mus musculus. As to the kind of experiment: Analgesic activity in Slc:ddY mouse assessed as inhibition of acetic acid-induced writhings. The class given is functional. Put shortly: as §1
For data set [7], the target named is T1, Mu-type opioid receptor (Homo sapiens, UniProt P35372). As to the kind of experiment: Displacement of [3H]-diprenorphine from MOR (unknown origin). The class given is ADME. (In general: In a radioligand displacement assay an active substance lowers the binding of a labelled ligand.)
T1 sequence (P35372 whole entry): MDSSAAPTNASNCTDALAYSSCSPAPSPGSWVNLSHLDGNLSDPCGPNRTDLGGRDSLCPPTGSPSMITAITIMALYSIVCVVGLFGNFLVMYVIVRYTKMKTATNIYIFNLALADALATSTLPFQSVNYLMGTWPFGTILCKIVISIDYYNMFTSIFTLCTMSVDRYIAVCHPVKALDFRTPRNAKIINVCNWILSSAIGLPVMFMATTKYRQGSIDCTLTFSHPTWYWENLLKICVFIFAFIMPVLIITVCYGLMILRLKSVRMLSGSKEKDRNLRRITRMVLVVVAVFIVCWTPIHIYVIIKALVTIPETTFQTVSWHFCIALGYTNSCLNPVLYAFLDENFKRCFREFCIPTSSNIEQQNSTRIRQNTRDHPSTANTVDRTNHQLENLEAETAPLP
The target of data set [8] is T1, Mu-type opioid receptor. As to the kind of experiment: Agonist activity at human mu opioid receptor expressed in CHO cells by cAMP assay. The class given is cell-based. Put shortly:
(§3)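 Human MOR expressed in CHO cells; cAMP read-out. EC50 derived from the cAMP response.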
(Cyclic AMP is a second messenger, typically raised through Gs and lowered through Gi signalling.)

The target in data set [9] is T1, Mu-type opioid receptor. As to the kind of experiment: Agonist activity at human mu opioid receptor expressed in CHO cells by cAMP assay relative to DAMGO. The data set is classed as cell-based. Put shortly:
as §3

Data set [10] has as its system Mus musculus. As to the kind of experiment: Analgesic activity in Slc:ddY mouse assessed as reduction in sum of the time spent in paw licking or biting responses during phase 1 at 30 mg/kg, po dosed 30 mins before formalin injection by formalin test relative to control. The data set is classed as functional. Put shortly: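 Formalin test in Slc:ddY mice (n = 8). Compound given p.o. at 30 mg/kg; 30 min later 3.5% formalin (20 μL) injected into the hind paw pad. Read-out is the reduction in summed paw licking and biting time over the first 10 min after injection (initial phase).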

For data set [11], the system named is Mus musculus. As to the kind of experiment: Analgesic activity in Slc:ddY mouse assessed as inhibition of acetic acid-induced writhings at 3 mg/kg, po relative to control. The class given is functional.
In data set [12] the test system is Mus musculus. As to the kind of experiment: Analgesic activity in Slc:ddY mouse assessed as inhibition of acetic acid-induced writhings at 10 mg/kg, po relative to control. The data set is classed as functional. In outline:
as §1

Each structure is given as a SMILES string.

`C/C=C1/CN2CCC1C(=O)c1[nH]c3cccc(OC)c3c1C2` (racemic): the inhibition in vivo at 30 mg/kg with Mus musculus [1] is 42%. In [2], the pH-dependent lipophilicity (logD) came out at 3.4.

For `C/C=C1/CN2CCC1C(=O)c1[nH]c3ccccc3c1C2` (racemic), the inhibition in vivo at 30 mg/kg in the data set with Mus musculus [1] turned out to be 49%.

Consider `O=C1c2[nH]c3ccccc3c2CN2CCC1CC2`, for which the inhibition in vivo at 30 mg/kg in the data set on Mus musculus [1] was 73%. The compound also yielded a logD in data set [2] of 1.8. This compound returned an AUC in [3] of 2.26 µM·h. For the same compound, the Cmax in data set [4] turned out to be 1160 nM. In [5], the half-life was 1.17 h. Further, the ED50 in the data set listed under Mus musculus [6] is 11 mg/kg. In addition, the IC50 at Mu-type opioid receptor [7] is over 100 µM. Besides, the EC50 on Mu-type opioid receptor [8] was over 100 µM. At Mu-type opioid receptor [9], this compound showed a maximum response (Emax) of 13%.

For the compound `C/C=C1/CN2CCC1C(=O)c1[nH]c3cc(OC)ccc3c1C2` (racemic), the inhibition in vivo at 30 mg/kg in the data set with Mus musculus [1] stood at 31%. Besides, the logD in data set [2] was 3.1.

For the compound `C/C=C1/CN2CCC1C(=O)c1[nH]c3ccc(OC)cc3c1C2` (racemic), the inhibition in vivo at 30 mg/kg in the data set on Mus musculus [1] came out at 3%. The logD in [2] was found to be 3.1.

Consider `C/C=C1\CN2CCC1C(=O)c1[nH]c3ccccc3c1C2` (racemic), for which, in the data set with Mus musculus [1], the inhibition in vivo at 30 mg/kg turned out to be 18%. This compound also came in with a pH-dependent lipophilicity (logD) in [2] of 3.3.

For `C/C=C1/CN2CC[C@H]1C(=O)c1[nH]c3ccccc3c1C2.O=S(=O)(O)O`, the inhibition in vivo at 30 mg/kg turned out to be 49% in the data set on Mus musculus [1] and 43% with Mus musculus [10]. In data set [2], this compound showed a logD of 2.8. Moreover, the ED50 in the data set filed under Mus musculus [6] turned out to be 32 mg/kg. Moreover, the half-maximal inhibitory concentration (IC50) at Mu-type opioid receptor [7] was 70 µM. In addition, on Mu-type opioid receptor [8], the EC50 was over 100 µM. On Mu-type opioid receptor [9], the Emax turned out to be 13%.

As to `C/C=C1/CN2CCC1C(=O)c1[nH]c3c(OC)cccc3c1C2` (racemic), the inhibition in vivo at 30 mg/kg with Mus musculus [1] came to 34%. Further, the logD in data set [2] is 3.3.

Regarding `CC12CCN(CC1)Cc1c([nH]c3ccccc13)C2=O.O=S(=O)(O)O`, the values for the inhibition in vivo at 30 mg/kg in the data set with Mus musculus [1] and in the data set with Mus musculus [10] were 90 to 94% and 92%, respectively. Moreover, the logD in data set [2] amounted to 2.5. For the same compound, the AUC in data set [3] amounted to 3.21 µM·h. In [4], the concentration peaked (Cmax) at 1250 nM. In addition, the half-life in data set [5] is 2.33 h. For the same compound, the ED50 in the data set listed under Mus musculus [6] stood at 7.8 mg/kg. At Mu-type opioid receptor [7], this compound gave an IC50 of 71 µM. This compound had a 50% effective concentration (EC50) at Mu-type opioid receptor [8] of over 100 µM. For the same compound, the Emax on Mu-type opioid receptor [9] turned out to be 12%. In the data set on Mus musculus [11], the inhibition in vivo at 3 mg/kg stood at 23%. Moreover, the inhibition in vivo at 10 mg/kg with Mus musculus [12] is 52%.

Regarding `CC/C=C1/CN2CCC1C(=O)c1[nH]c3ccccc3c1C2` (racemic), the inhibition in vivo at 30 mg/kg in the data set with Mus musculus [1] was 0%.

On to `C/C=C1/CN2CCC1C(=O)c1c(c3ccccc3n1C)C2` (racemic), for which, in the data set on Mus musculus [1], the inhibition in vivo at 30 mg/kg was found to be 30%. In [2], this compound returned a logD of 3.5.

Consider `CCC1CN2CCC1C(=O)c1[nH]c3ccccc3c1C2` (mixture of isomers), for which, in the data set with Mus musculus [1], the inhibition in vivo at 30 mg/kg was 50%.

For the compound `CCC12CCN(CC1)Cc1c([nH]c3ccccc13)C2=O.O=S(=O)(O)O`, the inhibition in vivo at 30 mg/kg in the data set with Mus musculus [1] was found to be 48%. This compound also returned a pH-dependent lipophilicity (logD) in data set [2] of 3. In data set [3], this compound displayed an exposure (AUC) of 1.02 µM·h. In data set [4], this compound returned a Cmax of 710 nM. The compound also showed a half-life in [5] of 1.28 h.

One may read the inhibition in vivo as the drop in the measured response relative to a control, in per cent. By logD is commonly meant lipophilicity at a set pH, counting ionised and neutral species. A high value points to higher lipophilicity. A word on the AUC: it is the area under the concentration-time curve, a measure of exposure. Read a high AUC as high exposure. What is called Cmax is the highest concentration seen after dosing. Broadly, the half-life is the time in which the quantity being followed falls by half. Read a high half-life as slow loss. Usually ED50 stands for the dose at which the effect has come halfway, by size or by number of responders. As a reminder, the IC50 is the midpoint of a concentration-inhibition curve. What is called EC50 is the concentration at which the effect is half-maximal. A higher EC50 goes with weaker potency. What is called Emax is the maximal effect, on the per cent scale that the assay sets.

Values taken from ChEMBL document CHEMBL4387744, “Discovery of conolidine derivative DS39201083 as a potent novel analgesic without mu opioid agonist activity” (Bioorg Med Chem Lett, 2019).
